In ChEMBL document CHEMBL5329174, “Discovery of benzoxazole-thiazolidinone hybrids as promising antibacterial agents against Staphylococcus aureus and Enterococcus species” (RSC Med Chem, 2023):
Values after ≈ are worked out from the molar mass of the structure shown.

How the values were obtained:
[1] = test system: Staphylococcus aureus; assay: Antibacterial activity against methicilin-resistant Staphylococcus aureus NRS 192 assessed as reduction in bacterial growth; type: functional
How it was run: (§1)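 CLSI broth microdilution in cation-supplemented Mueller–Hinton broth II. Starter cultures were grown overnight at 37 °C with shaking from a single MHA colony, then diluted by OD600 to ~10^6 CFU/mL. Compounds came from 10 mg/mL DMSO stocks and were tested two-fold from 64 to 0.5 mg/L. Plates were incubated 37 °C for 18–24 h. MIC was taken as the lowest concentration with no visible growth. Three independent runs, each in duplicate.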

[2] = test system: Staphylococcus aureus; assay: Antibacterial activity against methicilin-resistant Staphylococcus aureus NRS 129 assessed as reduction in bacterial growth; type: functional; how it was run: as §1
[3] = test system: Klebsiella pneumoniae; assay: Antibacterial activity against Klebsiella pneumoniae BAA-1705 assessed as reduction in bacterial growth; type: functional
How it was run: (§2)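 CLSI broth microdilution in cation-supplemented Mueller–Hinton broth II; overnight starter cultures (37 °C, shaking, 18–24 h) adjusted by OD600 to ~10^6 CFU/mL. Compounds dosed from DMSO stocks (10 mg/mL stock) as two-fold dilutions, 64–0.5 mg/L. Plates held 37 °C, 18–24 h. MIC = lowest concentration without visible growth. Three independent runs, each in duplicate.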

[4] = test system: Enterococcus faecium; assay: Antibacterial activity against vancomycin-resistant Enterococcus faecium NR 31909 assessed as inhibition of bacterial growth
[5] = test system: Enterococcus faecalis; assay: Antibacterial activity against vancomycin-susceptible Enterococcus faecalis NR 31887 assessed as inhibition of bacterial growth incubated for 18 to 24 hrs by broth microdilution assay; type: functional; conditions: time 18-24 hrs; how it was run: as §2
[6] = test system: Staphylococcus aureus; assay: Antibacterial activity against methicilin-resistant Staphylococcus aureus NRS 193 assessed as reduction in bacterial growth; type: functional; how it was run: as §1
[7] = test system: Enterococcus faecium; assay: Antibacterial activity against vancomycin-resistant Enterococcus faecium NR 31903 assessed as inhibition of bacterial growth
[8] = test system: Staphylococcus aureus; assay: Antibacterial activity against methicilin-resistant Staphylococcus aureus NRS 119 assessed as reduction in bacterial growth; type: functional; how it was run: as §1
[9] = test system: Enterococcus faecalis; assay: Antibacterial activity against vancomycin-susceptible Enterococcus faecalis NR 31885 assessed as inhibition of bacterial growth incubated for 18 to 24 hrs by broth microdilution assay; type: functional; conditions: time 18-24 hrs; how it was run: as §2
[10] = test system: Staphylococcus aureus; assay: Antibacterial activity against methicilin-resistant Staphylococcus aureus NRS 194 assessed as reduction in bacterial growth; type: functional; how it was run: as §1
[11] = test system: Enterococcus faecalis; assay: Antibacterial activity against vancomycin-susceptible Enterococcus faecalis NR 31888 assessed as inhibition of bacterial growth incubated for 18 to 24 hrs by broth microdilution assay; type: functional; conditions: time 18-24 hrs; how it was run: as §2
[12] = test system: Staphylococcus aureus; assay: Antibacterial activity against vancomycin-resistant Staphylococcus aureus VRS 1 assessed as reduction in bacterial growth; type: functional; how it was run: as §1
[13] = Cytotoxicity against african green monkey Vero cells assessed as reduction in cell viability incubated for 72 hrs by MTT assay; type: toxicity, cell-based; conditions: chlorocebus sabaeus
How it was run: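 Vero (ATCC CCL-81) cells seeded at ~10^3 per well, 37 °C, 5% CO2. After 24 h, compound added at 100–12.5 μg/mL for 72 h. MTT then given for 4 h at 37 °C, formazan dissolved in DMSO, absorbance read at 540 nm. CC50 taken as the concentration giving 50% viability loss; doxorubicin as positive control; triplicate.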

[14] = test system: Staphylococcus aureus; assay: Antibacterial activity against vancomycin-resistant Staphylococcus aureus VRS 4 assessed as reduction in bacterial growth; type: functional; how it was run: as §1
[15] = test system: Staphylococcus aureus; assay: Antibacterial activity against methicilin-resistant Staphylococcus aureus NRS 100 assessed as reduction in bacterial growth; type: functional; how it was run: as §1
[16] = test system: Enterococcus faecalis; assay: Antibacterial activity against vancomycin-susceptible Enterococcus faecalis NR 31886 assessed as inhibition of bacterial growth incubated for 18 to 24 hrs by broth microdilution assay; type: functional; conditions: time 18-24 hrs; how it was run: as §2
[17] = test system: Staphylococcus aureus; assay: Antibacterial activity against Staphylococcus aureus ATCC 29213 assessed as reduction in bacterial growth; type: functional; how it was run: as §2
[18] = test system: Staphylococcus aureus; assay: Antibacterial activity against methicilin-resistant Staphylococcus aureus NRS 186 assessed as reduction in bacterial growth; type: functional; how it was run: as §1
[19] = test system: Staphylococcus aureus; assay: Antibacterial activity against methicilin-resistant Staphylococcus aureus NRS 198 assessed as reduction in bacterial growth; type: functional; how it was run: as §1
[20] = test system: Staphylococcus aureus; assay: Antibacterial activity against vancomycin-resistant Staphylococcus aureus VRS 12 assessed as reduction in bacterial growth; type: functional; how it was run: as §1
[21] = test system: Staphylococcus aureus; assay: Antibacterial activity against methicilin-resistant Staphylococcus aureus NRS 191 assessed as reduction in bacterial growth; type: functional; how it was run: as §1
[22] = test system: Enterococcus faecalis; assay: Antibacterial activity against vancomycin-susceptible Enterococcus faecalis NR 31884 assessed as inhibition of bacterial growth incubated for 18 to 24 hrs by broth microdilution assay; type: functional; conditions: time 18-24 hrs; how it was run: as §2
[23] = test system: Enterococcus faecium; assay: Antibacterial activity against vancomycin-resistant Enterococcus faecium NR 31912 assessed as inhibition of bacterial growth
[24] = test system: Escherichia coli; assay: Antibacterial activity against Escherichia coli ATCC 25922 assessed as reduction in bacterial growth; type: functional; how it was run: as §2
[25] = test system: Acinetobacter baumannii; assay: Antibacterial activity against Acinetobacter baumannii BAA-1605 assessed as reduction in bacterial growth; type: functional; how it was run: as §2
[26] = test system: Pseudomonas aeruginosa; assay: Antibacterial activity against Pseudomonas aeruginosa ATCC 27853 assessed as reduction in bacterial growth; type: functional; how it was run: as §2
[27] = Selectivity index, ratio of CC50 for cytotoxicity against african green monkey Vero cells assessed as reduction in cell viability to MIC for antibacterial activity against Staphylococcus aureus ATCC 29213 assessed as reduction in bacterial growth; type: toxicity, cell-based; conditions: read-out: Selectivity Index

C[C@H]1COc2c(N3CCN(C)CC3)c(F)cc3c(=O)c(C(=O)O)cn1c23 [LEVOFLOXACIN ANHYDROUS]
MIC [1]: 8 µg/mL (≈ 22.1 µM)
MIC [2]: 0.25 µg/mL (≈ 0.692 µM)
MIC [3]: 64 µg/mL (≈ 177 µM)
MIC [4]: 64 µg/mL (≈ 177 µM)
MIC [5]: 0.25 µg/mL (≈ 0.692 µM)
MIC [6]: 32 µg/mL (≈ 88.6 µM)
MIC [7]: > 64 µg/mL
MIC [8]: 16 µg/mL (≈ 44.3 µM)
MIC [9]: 0.25 µg/mL (≈ 0.692 µM)
MIC [10]: 0.125 µg/mL (≈ 0.346 µM)
MIC [11]: 0.25 µg/mL (≈ 0.692 µM)
MIC [12]: 64 µg/mL (≈ 177 µM)
CC50 at 72 h [13]: > 100 µg/mL
MIC [14]: > 64 µg/mL
MIC [15]: 0.25 µg/mL (≈ 0.692 µM)
MIC [16]: 0.25 µg/mL (≈ 0.692 µM)
MIC [17]: 0.125 µg/mL (≈ 0.346 µM)
MIC [18]: 8 µg/mL (≈ 22.1 µM)
MIC [19]: 32 µg/mL (≈ 88.6 µM)
MIC [20]: 32 µg/mL (≈ 88.6 µM)
MIC [21]: 16 µg/mL (≈ 44.3 µM)
MIC [22]: 0.25 µg/mL (≈ 0.692 µM)
MIC [23]: 64 µg/mL (≈ 177 µM)

O=C1N/C(=N\c2nc3ccccc3o2)S/C1=C\c1ccc(F)cc1
MIC [24]: > 64 µg/mL
MIC [3]: > 64 µg/mL
MIC [25]: > 64 µg/mL
MIC [17]: 8 µg/mL (≈ 23.6 µM)
MIC [26]: > 64 µg/mL

O=C1N/C(=N\c2nc3ccccc3o2)S/C1=C\c1ccccc1O
MIC [24]: > 64 µg/mL
MIC [3]: > 64 µg/mL
MIC [25]: > 64 µg/mL
MIC [17]: 4 µg/mL (≈ 11.9 µM)
MIC [26]: > 64 µg/mL

CSc1ccc(/C=C2\S/C(=N/c3nc4ccccc4o3)NC2=O)cc1
MIC [24]: > 64 µg/mL
MIC [3]: > 64 µg/mL
MIC [25]: > 64 µg/mL
MIC [17]: 32 µg/mL (≈ 87.1 µM)
MIC [26]: > 64 µg/mL

COc1cc(/C=C2\S/C(=N/c3nc4ccccc4o3)NC2=O)ccc1O
MIC [1]: 4 µg/mL (≈ 10.9 µM)
MIC [24]: > 64 µg/mL
MIC [2]: 4 µg/mL (≈ 10.9 µM)
MIC [3]: > 64 µg/mL
MIC [4]: 0.25 µg/mL (≈ 0.68 µM)
MIC [5]: 16 µg/mL (≈ 43.6 µM)
selectivity ratio [27]: > 20
MIC [6]: 4 µg/mL (≈ 10.9 µM)
MIC [7]: 4 µg/mL (≈ 10.9 µM)
MIC [8]: 4 µg/mL (≈ 10.9 µM)
MIC [9]: 16 µg/mL (≈ 43.6 µM)
MIC [10]: 4 µg/mL (≈ 10.9 µM)
MIC [11]: 16 µg/mL (≈ 43.6 µM)
MIC [12]: 4 µg/mL (≈ 10.9 µM)
CC50 at 72 h [13]: > 40 µg/mL
MIC [14]: 4 µg/mL (≈ 10.9 µM)
MIC [25]: > 64 µg/mL
MIC [15]: 2 µg/mL (≈ 5.44 µM)
MIC [16]: 16 µg/mL (≈ 43.6 µM)
MIC [17]: 2 µg/mL (≈ 5.44 µM)
MIC [18]: 2 µg/mL (≈ 5.44 µM)
MIC [19]: 4 µg/mL (≈ 10.9 µM)
MIC [20]: 2 µg/mL (≈ 5.44 µM)
MIC [26]: > 64 µg/mL
MIC [21]: 2 µg/mL (≈ 5.44 µM)
MIC [22]: 16 µg/mL (≈ 43.6 µM)
MIC [23]: 0.25 µg/mL (≈ 0.68 µM)

O=C1N/C(=N\c2nc3ccccc3o2)S/C1=C\c1ccccc1F
MIC [24]: > 64 µg/mL
MIC [3]: > 64 µg/mL
MIC [25]: > 64 µg/mL
MIC [17]: 16 µg/mL (≈ 47.1 µM)
MIC [26]: > 64 µg/mL

C[C@@H](O)[C@H]1C(=O)N2C(C(=O)O)=C(S[C@@H]3CN[C@H](C(=O)N(C)C)C3)[C@H](C)[C@H]12 [MEROPENEM]
MIC [1]: 8 µg/mL (≈ 20.9 µM)
MIC [2]: 4 µg/mL (≈ 10.4 µM)
MIC [6]: 64 µg/mL (≈ 167 µM)
MIC [8]: 64 µg/mL (≈ 167 µM)
MIC [10]: 1 µg/mL (≈ 2.61 µM)
MIC [12]: 64 µg/mL (≈ 167 µM)
MIC [14]: 64 µg/mL (≈ 167 µM)
MIC [15]: 32 µg/mL (≈ 83.4 µM)
MIC [17]: 0.125 µg/mL (≈ 0.326 µM)
MIC [18]: 8 µg/mL (≈ 20.9 µM)
MIC [19]: 64 µg/mL (≈ 167 µM)
MIC [20]: 8 µg/mL (≈ 20.9 µM)
MIC [21]: 64 µg/mL (≈ 167 µM)

CN(C)c1ccc(/C=C2\S/C(=N/c3nc4ccccc4o3)NC2=O)cc1
MIC [24]: > 64 µg/mL
MIC [3]: > 64 µg/mL
MIC [25]: > 64 µg/mL
MIC [17]: > 64 µg/mL
MIC [26]: > 64 µg/mL

O=C1N/C(=N\c2nc3ccccc3o2)S/C1=C\c1ccccc1
MIC [24]: > 64 µg/mL
MIC [3]: > 64 µg/mL
MIC [25]: > 64 µg/mL
MIC [17]: 4 µg/mL (≈ 12.4 µM)
MIC [26]: > 64 µg/mL

O=C1N/C(=N\c2nc3ccccc3o2)S/C1=C\c1ccccn1
MIC [24]: > 64 µg/mL
MIC [3]: > 64 µg/mL
MIC [25]: > 64 µg/mL
MIC [17]: 8 µg/mL (≈ 24.8 µM)
MIC [26]: > 64 µg/mL

O=C1N/C(=N\c2nc3ccccc3o2)S/C1=C\c1ccccc1[N+](=O)[O-]
MIC [24]: > 64 µg/mL
MIC [3]: > 64 µg/mL
MIC [25]: > 64 µg/mL
MIC [17]: 8 µg/mL (≈ 21.8 µM)
MIC [26]: > 64 µg/mL

O=C1N/C(=N\c2nc3ccccc3o2)S/C1=C\c1cccc([N+](=O)[O-])c1
MIC [24]: > 64 µg/mL
MIC [3]: > 64 µg/mL
MIC [25]: > 64 µg/mL
MIC [17]: > 64 µg/mL
MIC [26]: > 64 µg/mL

COc1ccc(/C=C2\S/C(=N/c3nc4ccccc4o3)NC2=O)cc1
MIC [24]: > 64 µg/mL
MIC [3]: > 64 µg/mL
MIC [25]: > 64 µg/mL
MIC [17]: > 64 µg/mL
MIC [26]: > 64 µg/mL
